From article PMC11335262 (Cellular and Molecular Life Sciences: CMLS, 2024)

Columns and labels:
α9α10^α9TM2TM3loop = α9α10^α9TM2TM3loop (Rattus norvegicus, UniProt P43144+Q9JLB5, A292S/P291A/S288I/S294N); experiment: ACh-evoked currents, two-electrode voltage-clamp in X. laevis oocytes; type: cell-based; conditions: prolonged (1 min) ACh application
α9α10 nAChR = α9α10 nAChR (Rattus norvegicus, UniProt P43144+Q9JLB5); conditions: prolonged ACh application; cited from earlier work
homomeric α9 nAChR = conditions: cited from earlier work
α9E202Qα10 = experiment: ACh-evoked currents, two-electrode voltage-clamp in X. laevis oocytes; type: cell-based, rat; conditions: 1 mM ACh; α9E202Qα10 mutant receptor
How it was run: (§1)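 Rat subunit cRNAs (0.01–1.0 ng in 50 nl water, 1:1 molar ratio when co-injected) were injected into stage V–VI X. laevis oocytes kept in Barth's solution at 18 °C. Oocytes were preloaded 3 h with 100 µM BAPTA-AM.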

α9^α10TM2TM3loop = experiment: as above; type: cell-based, rat; conditions: 1 mM ACh; α9^α10TM2TM3loop injected alone or co-injected with α9
How it was run: as §1

α9E72Qα10 = experiment: as above; type: cell-based, rat; conditions: 1 mM ACh; α9E72Qα10 mutant receptor
How it was run: as §1

α9α10^α9TM2TM3loop, sequence (P43144 26-479, stated change not applied): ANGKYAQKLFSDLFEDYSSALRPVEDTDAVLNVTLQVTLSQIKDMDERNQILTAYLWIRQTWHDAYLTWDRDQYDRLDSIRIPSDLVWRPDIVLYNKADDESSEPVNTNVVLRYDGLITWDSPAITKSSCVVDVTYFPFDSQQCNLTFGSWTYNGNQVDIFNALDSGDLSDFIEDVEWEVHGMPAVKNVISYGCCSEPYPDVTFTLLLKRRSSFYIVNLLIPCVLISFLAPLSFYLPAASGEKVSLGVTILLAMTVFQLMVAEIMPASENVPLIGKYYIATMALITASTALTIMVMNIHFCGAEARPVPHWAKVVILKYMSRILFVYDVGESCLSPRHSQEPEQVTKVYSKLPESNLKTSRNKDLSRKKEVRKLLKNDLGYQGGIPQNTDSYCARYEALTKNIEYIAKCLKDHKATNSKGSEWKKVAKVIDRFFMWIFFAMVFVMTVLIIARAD
α9α10^α9TM2TM3loop, sequence (Q9JLB5 25-447 S288I/P291A/A292S/S294N): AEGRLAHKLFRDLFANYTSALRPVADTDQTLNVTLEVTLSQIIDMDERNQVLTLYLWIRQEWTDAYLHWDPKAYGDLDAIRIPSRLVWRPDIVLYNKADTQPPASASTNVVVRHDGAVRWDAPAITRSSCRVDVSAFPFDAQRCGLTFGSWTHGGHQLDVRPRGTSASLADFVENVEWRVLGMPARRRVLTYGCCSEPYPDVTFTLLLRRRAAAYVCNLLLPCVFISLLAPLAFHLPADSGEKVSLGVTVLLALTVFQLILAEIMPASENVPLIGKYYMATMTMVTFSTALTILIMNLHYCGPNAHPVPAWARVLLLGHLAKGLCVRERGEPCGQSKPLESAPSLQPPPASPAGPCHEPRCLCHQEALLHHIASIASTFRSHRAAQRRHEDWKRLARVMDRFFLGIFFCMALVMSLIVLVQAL
α9α10 nAChR, sequence (P43144 26-479): as the sequence (P43144 26-479, stated change not applied) above
α9α10 nAChR, sequence (Q9JLB5 25-447): as the sequence (Q9JLB5 25-447 S288I/P291A/A292S/S294N) above, with I264S, A267P, S268A, N270S counted along it

remaining current after 20 s of the peak response to ACh (α9α10^α9TM2TM3loop): 61.9 ± 4.6%
Compound: CC(=O)OCC[N+](C)(C)C [ACh, Acetylcholine]
remaining current after 20 s of the peak response to ACh (α9α10 nAChR): 57.1 ± 4.3%
maximal amplitude of responses (homomeric α9 nAChR; 100 µM ACh, absence of extracellular Ca^2+): 182 ± 20 nA
EC50 (homomeric α9 nAChR; ACh concentration-response, ref 45 (Verbitsky et al. 2000)): 11.4 ± 0.8 µM
remaining current after 20 s of the peak response to ACh (homomeric α9 nAChR; prolonged application of a high ACh concentration): 94.9 ± 1.6%
response to ACh (in words) (α9E202Qα10): failed to respond
response to ACh (in words) (α9^α10TM2TM3loop): did not render functional receptors
response to ACh (in words) (α9E72Qα10): failed to respond
